Sampled rows, rich in hits. Any-hit rate of the full collection: about 6.3%.
Ecoli tolC – growth inhibitors of E. coli tolC mutant, primary screen, strain BW25113 ΔtolC::kan, 384-well; OD615; growth inhibition, % at 10 µM (by protocol); 65,000 tested, 2.2% active;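 active = growth inhibition at or above a cutoff equal to the mean over every tested compound plus 3 SD, cut at about 60% in these data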;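 also: growth measured after 20 h incubation at 37 °C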
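Doses: one dose of 10 µM final / Material: E. coli BW25113 ΔtolC::kan, tolC deletion mutant strain / Buffer or medium: LB with kanamycin 50 µg/mL / Evaluation: percent growth inhibition / Detection: optical density read at 615 nm / Incubation: 37 °C, 20 h exposure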
E coli WT exp – growth inhibitors of wild-type E. coli, primary screen, strain BW25113, expanded library, OD600; OD600 absorbance; growth inhibition, % at 100 µM; 98,000 tested, 0.15% active;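 active = growth inhibition above about 50% at one test dose, limit read from the data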;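 also: growth measured after 20 h incubation at 37 °C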
PostGolgi yeast – phenotypic screen on post-Golgi transport, primary screen; AID 739, 2007; post-Golgi transport phenotypic cell assay; inhibition, % at 10 µM; 98,000 tested, 0.9% active;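 also: yeast cells grown in 1536-well plates; yeast grown about 18 h at 30C before absorbance read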
PostGolgi ctrl – growth inhibition of yeast control strain, primary screen, counter-screen for post-Golgi transport modulator project | efflux-deficient yeast background strain, growth absorbance A615, 16 h | inhibition, % at 10 µM | 98,000 tested, 5% active | AID 738, 2007
Numbers stand for hits; i = inactive; nt = not tested or not shown. Rule as the data show it, unless noted: active = inhibition above about 30%; inactive = the rest.

SMILES	Ecoli tolC	E coli WT exp	PostGolgi yeast	PostGolgi ctrl
O=S(=O)(N/N=C/c1cn(Cc2ccccc2)c2ccccc12)c1ccccc1	nt	i	i	i
COc1cccc(CNC(=O)C(CCSC)NS(=O)(=O)c2ccc3c(c2)oc(=O)n3C)c1 (stereo unspecified)	i	i	i	i
COc1cc(C(=O)Nc2nnc(CC(=O)N3CCOCC3)s2)cc(OC)c1OC	i	i	i	i
Cc1cc(NC(=O)c2noc3c2CCCC3)nn1Cc1ccc(Cl)cc1	81	i	i	i
COn1c2c(c3c4no[n+]([O-])c4ccc31)CCCC2	nt	i	i	i
Cc1ccc(S(=O)(=O)C(C#N)c2nc3ccccc3nc2N2CCCC2)cc1 (stereo unspecified)	i	i	i	i
CCOC(=O)c1cc2oc(C)cc2n1CC(=O)OC1CCCCC1	74	i	i	i
Cc1[nH]c2c(C)cccc2c1CCNC(=O)c1ccc2c(c1[N+](=O)[O-])C(=O)c1ccccc1C2=O	nt	i	i	40
CCN(CC)c1ccc(-c2nc3cnccc3n2C)cc1	i	i	37.6	i
N#CC1=C2SCC(O)(c3ccccc3)N2C(=O)CC1c1ccccc1 (stereo unspecified)	i	i	41	i
CCC1CCCCN1c1nc(-c2cccc(OC)c2O)nc2ccccc12 (stereo unspecified)	i	i	i	41
COc1cc(OC)cc(C(=O)Nc2cc(NC(=O)c3ccco3)ccc2OC)c1	i	i	i	i
COc1ccc(S(=O)(=O)C(C#N)c2nc3ccccc3nc2N2CCCC(C)C2)cc1 (stereo unspecified)	68.1	i	i	i
O=C(c1cnccn1)N1CCN(C/C=C/c2ccccc2)CC1	i	i	i	i
COc1ccc(S(=O)(=O)N2CCC(C(=O)NCCc3ccc4c(c3)OCO4)CC2)cc1	i	i	i	39
O=C(CNS(=O)(=O)c1ccc(Br)s1)Nc1ccc2c(c1)OCCO2	i	i	i	i
COC(=O)c1ccc(C(=O)OC)c(NC(=O)CSc2cccc[n+]2[O-])c1	nt	50	i	i
Cc1ccc2[nH]c(SCC(=O)N3CCOCC3)nc2c1C	nt	i	i	i
CCCCOC(=O)CSc1nc(N)c(C#N)c(-c2ccc(OCC)cc2)c1C#N	i	i	i	i
Cc1snc(S(=O)(=O)Cc2ccccc2Cl)c1C#N	nt	i	i	i
COc1ccc(NC(=O)COC(=O)c2c3c(nc4ccccc24)CCCC3)cc1Cl	nt	i	49	79
O=C(O)CNC(=O)C1COc2ccccc2O1 (stereo unspecified)	i	i	i	i
COc1ccc(-n2nnnc2SCc2nc3ccccc3s2)cc1	nt	i	i	i
COC(=O)C1=C(N)Oc2cc(C)n(CC3CCCO3)c(=O)c2C1c1ccc(Cl)c(Cl)c1 (stereo unspecified)	nt	i	i	i
Cc1cccc(NC(=O)c2cc(NC(=O)C3CCCCC3C(=O)O)ccc2N2CCCCC2)c1 (stereo unspecified)	76	i	i	i
SMILES	Ecoli tolC	E coli WT exp	PostGolgi yeast	PostGolgi ctrl
CCCCN(CC)S(=O)(=O)c1ccc(C(=O)Nc2nnc(CSC)o2)cc1	98.5	i	i	i
COC(=O)C1=C(CN2CCc3ccccc32)NC(=O)NC1c1cc(C)ccc1C (stereo unspecified)	i	i	i	32
CC(C)c1ccc2oc(=O)cc(CN3CCN(c4ccc(F)cc4)CC3)c2c1	i	i	i	32.8
O=c1oc(-c2ccccc2)nc2c1C1(CCCCC1)Cc1ccccc1-2	nt	i	i	i
Cc1cc(C)nc(SCCn2c(N(C)Cc3ccccc3)nc3c2c(=O)n(C)c(=O)n3C)n1	nt	i	i	34
O=C(COc1ccc(Cl)cc1Cl)NCCSc1ccc(Cl)cc1	nt	i	i	43
CCOc1ccc(C(=O)/C=C/c2cn(CN3CCN(C)CC3)c3ccccc23)cc1	nt	i	i	32
COc1ccc2c(c1)CCc1c(C(=O)Nc3cc(C)n(Cc4ccc(Cl)cc4)n3)noc1-2	i	i	i	i
CC(C)C(c1nnnn1C1CCCCC1)N1CCN(c2ncccn2)CC1 (stereo unspecified)	i	i	51.5	82.5
Cc1nn(C(=O)c2cccnc2)c(C)c1Sc1ccc(Br)cc1	nt	i	i	33
COc1cccc(-c2nc(NCC3CCCO3)c3ccccc3n2)c1O (stereo unspecified)	i	i	i	43
COc1ccc2c(c1)c1ncn(CCCN3CCOCC3)c(=O)c1n2C	nt	i	i	i
CCN(CC)C(=O)c1cc2sc3ccccc3c2s1	i	i	i	30
O=C(Nc1nc(-c2cc(Cl)sc2Cl)cs1)c1cccs1	100	i	i	i
COc1ccc(N(Cc2ccco2)C(=O)c2ccccc2F)cc1OC	i	i	i	i
Cc1csc(=O)n1CCC(=O)O	i	i	i	i
Cc1ccc2cc(CN(Cc3ccco3)C(=O)C3CCCCC3)c(=O)[nH]c2c1C	i	i	i	35.2
CCN(CC)S(=O)(=O)c1ccc(C(=O)OCn2nnc3ccccc3c2=O)cc1	i	i	89	78
O=C(CSc1nnc(CNc2cccc(Cl)c2)o1)OC1CCCCC1	nt	i	i	31
O=C(NC1CC1)c1cc(-c2ccccn2)nc2ccccc12	nt	i	i	34
CC1(C)Cc2noc(N)c2C(C)(C)N1O	i	i	i	i
CC(C)CC(=O)Nc1cccc(C(=O)Nc2ccccc2C(=O)O)c1	nt	i	i	i
Cc1cc(Br)cc2c(C(=O)Nc3c(C)n(C)n(-c4ccccc4)c3=O)cc(-c3cccs3)nc12	nt	i	i	39
c1cncc(-c2nc(N3CCOCC3)c3ccccc3n2)c1	nt	i	i	i
Cc1cccc(NC(=O)c2ccccc2C(=O)O)c1	i	i	i	i
SMILES	Ecoli tolC	E coli WT exp	PostGolgi yeast	PostGolgi ctrl
O=C(CSc1ccc(Cl)cc1)N1CCN(c2ccc(Cl)cc2[N+](=O)[O-])CC1	nt	i	i	71.5
CCn1c(SCC(=O)Nc2ccccc2C(=O)OC)nnc1-c1ccoc1C	i	i	i	i
O=C(NC(Cc1ccccc1)c1ccc2c(c1)OCCCO2)c1ccccc1F (stereo unspecified)	nt	i	i	i
Clc1ccc(OCCN2CCN(c3ncnc4sccc34)CC2)cc1	94.5	i	i	33.0
COc1ccc(-c2cc(C(F)F)nc(-n3nc(C)cc3C)n2)cc1	i	i	i	31
CC(=O)c1ccccc1Oc1nc(CN2CCOCC2)nc2scc(-c3cccs3)c12	i	i	i	42
O=c1c(Cc2ccc(F)cc2)c(O)ccn1Cc1cccc(Cl)c1	nt	i	i	i
COc1ccc(S(=O)(=O)Cc2ccc(C(=O)N3CCN(c4cc(Cl)ccc4C)CC3)o2)cc1	i	i	i	32
CCn1c(SCC(=O)Nc2cc3oc4ccccc4c3cc2OC)nnc1-c1cccs1	i	i	i	47
Cc1sc2ncnc(SCC(=O)N3CCC(c4noc5ccc(F)cc45)CC3)c2c1C	nt	i	83	91
CCN(CC)c1ccc(NC(=O)c2cccnc2)cc1	nt	i	i	i
